Reference: ChEMBL document CHEMBL4014261, “Design, Synthesis, and Antimicrobial Evaluation of a Novel Bone-Targeting Bisphosphonate-Ciprofloxacin Conjugate for the Treatment of Osteomyelitis Biofilms” (J Med Chem, 2017)
In brackets after ≈: the same amount, converted by molar mass. Activity calls are given as the source filed them. No cut-off for these calls is given here.

Columns and labels:
[1] = test system: Staphylococcus aureus; assay: Antibacterial activity against methicillin-sensitive Staphylococcus aureus isolate 2 planktonic cells after 24 hrs by microdilution assay; assay type: functional; conditions: isolate 2, 24 h
Procedure, shortened: (§1)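 Planktonic cells at 1 × 10^5 CFU/mL were exposed to compound, and A580 was read at 0 h and after 24 h at 37 °C with shaking. Controls were medium plus microbes, with 1% (v/v) DMSO where the solvent was used. Relative cell number was calculated against the control. Results were confirmed by subculture in fresh medium (48 h, 37 °C) and plating. Conjugate concentrations were expressed as parent-antibiotic equivalents.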

[2] = test system: Staphylococcus aureus; assay: Antibacterial activity against methicillin-sensitive Staphylococcus aureus isolate 4 planktonic cells after 24 hrs by microdilution assay; assay type: functional; conditions: isolate 4, 24 h; procedure, shortened: as §1
[3] = test system: Staphylococcus aureus; assay: Antibacterial activity against methicillin-sensitive Staphylococcus aureus isolate 5 planktonic cells after 24 hrs by microdilution assay; assay type: functional; conditions: isolate 5, 24 h; procedure, shortened: as §1
[4] = test system: Staphylococcus aureus; assay: Antibacterial activity against methicillin-sensitive Staphylococcus aureus ATCC 6538 planktonic cells after 24 hrs by microdilution assay; assay type: functional; conditions: ATCC 6538, 24 h; procedure, shortened: as §1
[5] = test system: Staphylococcus aureus; assay: Antibacterial activity against methicillin-resistant Staphylococcus aureus MR4-CIPS planktonic cells after 24 hrs by microdilution assay; assay type: functional
Procedure, shortened: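 Broth microdilution: 100 µL of 1 × 10^5 CFU/mL inoculum with graded compound concentrations, read at 580 nm before and after 24 h at 37 °C with shaking to prevent biofilm formation. Relative cell number is taken against medium + microbes controls, with 1% DMSO in the ciprofloxacin control. Growth is confirmed by 48 h subculture in fresh medium and by plating. MIC is expressed as parent-antibiotic equivalents.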

[6] = test system: Staphylococcus aureus; assay: Antibacterial activity against methicillin-sensitive Staphylococcus aureus ATCC 6538 planktonic cells at pH 7.4 after 24 hrs by microdilution method; assay type: functional; conditions: ATCC 6538, 24 h
Procedure, shortened: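 Planktonic ATCC 6538 was tested by microdilution in medium adjusted to pH 5 or pH 7.4 with KOH or HCl, with pH checked by universal indicator. MIC50 was determined at each pH.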

[7] = test system: Staphylococcus aureus; assay: Bactericidal activity against Staphylococcus aureus ATCC 6538 biofilm using polystyrene as substrate assessed as reduction in colony forming units after 24 hrs; assay type: functional
Procedure, shortened: (§2)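 Biofilms were started from a 1 McFarland suspension, allowed to adhere 4 h at 37 °C on HA discs or polystyrene well bottoms, then rinsed. They were exposed 24 h at 37 °C to TSB containing 0.24–125 mg/L compound. Cells were detached in 0.5% saponin by 1 min vortexing, serially diluted and plated on Columbia (S. aureus) or MacConkey (P. aeruginosa) agar, 37 °C, 24 h. Read-out was mean CFU/mm² ± SEM; HA area was measured by X-ray tomography.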

[8] = test system: Staphylococcus aureus; assay: Bactericidal activity against Staphylococcus aureus ATCC 6538 biofilm using hydroxyapatite as substrate assessed as reduction in colony forming units after 24 hrs; assay type: functional; procedure, shortened: as §2
[9] = test system: Pseudomonas aeruginosa; assay: Bactericidal activity against Pseudomonas aeruginosa ATCC 15442 biofilm using hydroxyapatite as substrate assessed as reduction in colony forming units at 50 ug/ml at pH 4.8 to 7.4 after 24 hrs; assay type: functional
[10] = test system: Staphylococcus aureus; assay: Antibiofilm activity against Staphylococcus aureus ATCC 6538 assessed as reduction in bacterial adherence to HA at 0.24 to 7.8 ug/ml pretreated with HA for 24 hrs followed by organism inoculation measured after 24 hrs; assay type: functional
Procedure, shortened: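 HA spherules (final 10 mg/mL) in TSB were preincubated 24 h at 37 °C with shaking with compound (final 0.12–250 mg/L), then pelleted and the supernatant discarded. They were inoculated with 1 mL S. aureus at 10^5 CFU/mL. A580 was read at 0 and 24 h (37 °C, shaking) against controls without spherules and spherules without compound; spherules were also plated for CFU.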

[11] = test system: Staphylococcus aureus; assay: Antibiofilm activity against Staphylococcus aureus ATCC 6538 assessed as CFU counts at 5 ug/mL pretreated with HA for 24 hrs followed by organism inoculation measured after 24 hrs (reference value: 4.5 x 10^10CFU); assay type: functional
Procedure, shortened: (§3)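 HA discs were soaked 24 h at 37 °C in 2 mL compound solution, with DMSO or phosphate-buffer controls, then rinsed 3× with sterile water. Discs were inoculated with 2 mL of 0.5 McFarland S. aureus ATCC 6538 for biofilm formation. Biofilm CFU were counted after 24 h growth.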

[12] = test system: Staphylococcus aureus; assay: Antibiofilm activity against Staphylococcus aureus ATCC 6538 assessed as CFU counts at 25 ug/mL pretreated with HA for 24 hrs followed by organism inoculation measured after 24 hrs (reference value: 4.5 x 10^10CFU); assay type: functional; procedure, shortened: as §3
[13] = test system: Staphylococcus aureus; assay: Antibiofilm activity against Staphylococcus aureus ATCC 6538 assessed as CFU counts at 50 ug/mL pretreated with HA for 24 hrs followed by organism inoculation measured after 24 hrs (reference value: 4.5 x 10^10CFU); assay type: functional; procedure, shortened: as §3
[14] = test system: Aggregatibacter actinomycetemcomitans; assay: Antibiofilm activity against Aggregatibacter actinomycetemcomitans infected in jawbone peri-implant osteomyelitis Sprague-Dawley rat model assessed as reduction in bacterial count in bone at 0.1 to 1 mg/kg, ip single dose measured after 1 week post pharmacotherapy; assay type: functional, organism-based
Procedure, shortened: (§4)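 Rats carried two titanium implants each, preinoculated with A. actinomycetemcomitans D7S-1 biofilm (10^9 CFU), placed bilaterally in palatal bone. One week after surgery, randomized groups received i.p. doses in sterile saline; the negative control was endotoxin-free saline. One week after treatment, 1 cm² peri-implant tissue and bone were homogenized in 0.5% saponin, serially diluted 10-fold and spread-plated on modified TSB (37 °C, 5% CO2, 48 h). Read-out was CFU/g and mean log10 reduction; analysts were blinded.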

[15] = test system: Rattus norvegicus; assay: Toxicity in jawbone peri-implant osteomyelitis Sprague-Dawley rat model infected with Aggregatibacter actinomycetemcomitans assessed as cutaneous injection-site reactions at 0.1 to 10 mg/kg, ip single dose measured after 1 week post pharmacotherapy; assay type: organism-based; conditions: in vivo, 168 h
Procedure, shortened: (§5)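 Rats bearing infected palatal implants received i.p. dosing in sterile saline. They were observed during therapy for cutaneous injection-site reactions, inflammation and gross tolerability issues, and were euthanized one week after pharmacotherapy.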

[16] = test system: Rattus norvegicus; assay: Toxicity in jawbone peri-implant osteomyelitis Sprague-Dawley rat model infected with Aggregatibacter actinomycetemcomitans assessed as signs of gross tolerability issue at 0.1 to 10 mg/kg, ip single dose measured after 1 week post pharmacotherapy; assay type: organism-based; conditions: in vivo, 168 h
Procedure, shortened: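 Rats carried two *Aa* (D7S-1) biofilm-coated miniature titanium implants (10^9 CFU) in the palatal bone, one on each side. Dosing began one week after surgery: a single intraperitoneal injection under anesthesia, in sterile physiological saline, with 2 rats per group. Injection-site reactions and gross tolerability were observed during therapy. Animals were euthanized one week after pharmacotherapy.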

[17] = test system: Rattus norvegicus; assay: Toxicity in jawbone peri-implant osteomyelitis Sprague-Dawley rat model infected with Aggregatibacter actinomycetemcomitans assessed as signs of gross tolerability at 0.3 mg/kg, ip administered 3 times per week measured after 1 week post pharmacotherapy; assay type: organism-based; conditions: in vivo, 168 h; procedure, shortened: as §5
[18] = test system: Aggregatibacter actinomycetemcomitans; assay: Antibiofilm activity against Aggregatibacter actinomycetemcomitans infected in jawbone peri-implant osteomyelitis Sprague-Dawley rat model assessed as mean CFU count/gram at 10 mg/kg, ip single dose measured after 1 week post pharmacotherapy; assay type: functional, organism-based; procedure, shortened: as §4
[19] = test system: Aggregatibacter actinomycetemcomitans; assay: Antibiofilm activity against Aggregatibacter actinomycetemcomitans infected in jawbone peri-implant osteomyelitis Sprague-Dawley rat model assessed as mean CFU count/gram at 0.3 mg/kg, ip administered 3 times per week measured after 1 week post pharmacotherapy; assay type: functional, organism-based; procedure, shortened: as §4

SMILES: O=C(O)c1cn(C2CC2)c2cc(N3CCN(C(=O)Oc4ccc(CC(P(=O)(O)O)P(=O)(O)O)cc4)CC3)c(F)cc2c1=O
- MIC [1]: 0.49 µg/mL (≈ 0.766 µM)
- MIC [2]: 3.9 µg/mL (≈ 6.1 µM)
- MIC [3]: 1.9 µg/mL (≈ 2.97 µM)
- MIC [4]: 31.2 µg/mL (≈ 48.8 µM)
- MIC [5]: 15.6 µg/mL (≈ 24.4 µM)
- MIC50 [6]: 15.6 µg/mL (≈ 24.4 µM)
- MIC90 [6]: 31.2 µg/mL (≈ 48.9 µM)
- MBIC50 [7]: 15.6 to 31.2 µg/mL
- MBIC50 [8]: 16 µg/mL
- MBIC90 [8]: 100 µg/mL
- Activity [9]: Active
- Activity [10]: Active
- Activity [11]: 3.3 ×10⁹ CFU
- Activity [12]: Active
- Activity [13]: Active
- Activity [14]: Active
- Activity [15]: Non-Toxic
- Activity [16]: Non-Toxic
- Activity [17]: Non-Toxic
- Activity [18]: Active
- Activity [19]: Active
